Structures are written as SMILES. ≈ marks a conversion by molar mass, not a printed value. Calls of active or inactive are those of the source. The calls are words filed in the database; no cut-off is given here.

Data set [1] addresses T1, Large neutral amino acids transporter small subunit 1 (Homo sapiens, UniProt Q01650). The data set can be described thus: Inhibition of LAT1 in human MCF7 cells assessed as potentiation of cisplatin-induced antiproliferative activity by measuring reduction in cell viability at 100 uM measured after 72 hrs by resazurin dye-based fluorimetric analysis. The gist of the method:
(§1)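 MCF-7 cells seeded 2 × 10^4/well on collagen-coated plates, treated one day later in growth medium with inhibitor (25 or 100 µM) plus bestatin or cisplatin (100 µM) for up to 3 days. Viability read daily by resazurin fluorescence (ex 560/em 590 nm). Viability is treated relative to untreated control. Mean ± SD, n=3.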

Data set [2] deals with T1, Large neutral amino acids transporter small subunit 1. The data set can be described thus: Inhibition of LAT1 in human MCF7 cells assessed as potentiation of bestatin-induced antiproliferative activity by measuring reduction in cell viability at 100 uM measured after 48 hrs by resazurin dye-based fluorimetric analysis. The gist of the method:
as §1
A general note: Resazurin is reduced to fluorescent resorufin, in cell work by metabolically active cells.

A short description of data set [3]: Tmax in mouse brain at 23 umol/kg, ip administered as bolus by LC-MS analysis. It counts as ADME, organism-based. The gist of the method:
(§2)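 Adult male mice (25 ± 5 g) given a single i.p. bolus of 23 µmol/kg, dosing solution 1.36 mM in 10% (v/v) DMSO, 20% (w/v) hydroxypropyl-β-cyclodextrin, 0.9% NaCl in water. Decapitation at time points 10–480 min; plasma, brain, liver, prostate, kidney, heart collected. Acetonitrile precipitation with repaglinide internal standard, LC-MS (ESI positive). tmax and t½β taken from concentration-time data; mean ± SEM, n=3.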

Data set [4] in a line: Tmax in mouse liver at 23 umol/kg, ip administered as bolus by LC-MS analysis. It is filed as ADME, organism-based. The gist of the method: as §2
Data set [5] deals with T1, Large neutral amino acids transporter small subunit 1. The data set can be described thus: Competitive binding to LAT1 in human MCF7 cells at 100 uM after 30 mins in presence of OATP 1B1/1B3 inhibitor rifampicin by HPLC analysis. It counts as cell-based. The gist of the method: (§3)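 MCF-7 cells incubated 30 min at 37 °C in HBSS (pH 7.4) holding 100 µM test compound plus 500 µM competitor. Cells washed three times with ice-cold HBSS and lysed in 0.1 M NaOH. Cell-associated compound measured by HPLC against a lysate-spiked standard curve and normalised to protein. Mean ± SD, n=3.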

Data set [6] can be described thus: Unbound AUC (0 to 480 mins) in mouse prostate at 23 umol/kg, ip administered as bolus by LC-MS analysis. It counts as ADME, organism-based, Prostate gland. Particulars: in vivo. The gist of the method: (§4)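 Male mice (25 ± 5 g) dosed i.p. as a bolus at 23 µmol/kg in DMSO/hydroxypropyl-β-cyclodextrin/saline vehicle, sampled at time points 10–480 min; plasma and tissue homogenates (1:3 water) analysed by LC-MS. […] Mean ± SEM.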

Data set [7] in a line: Unbound AUC (0 to 480 mins) in mouse kidney at 23 umol/kg, ip administered as bolus by LC-MS analysis. It is filed as ADME, organism-based. Particulars: in vivo. The gist of the method:
as §4

Data set [8] is described as follows: Terminal half life in mouse liver at 23 umol/kg, ip administered as bolus by LC-MS analysis. It counts as ADME, organism-based. Particulars: read-out: beta t1/2. The gist of the method: (§5)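 Male adult mice (25 ± 5 g) given a single i.p. bolus at 23 µmol/kg. The dosing solution was 1.36 mM in 10% (v/v) DMSO, 20% (w/v) hydroxypropyl-β-cyclodextrin and 0.9% NaCl. Animals were decapitated at seven time points from 10 to 480 min. Plasma and tissues were acetonitrile-precipitated with repaglinide internal standard and analysed by LC-MS. Parameters were derived from concentration–time data, mean ± SEM (n=3).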

Data set [9] in a line: AUC (0 to 480 min) in mouse kidney at 23 umol/kg, ip administered as bolus by LC-MS analysis. Particulars: in vivo, 8 h. It is filed as ADME, organism-based. More on the design: time < 8 hr, dose 23 umol/kg, route intraperitoneal. The gist of the method:
as §5

In data set [10] the test system is MCF7. The data set can be described thus: Antiproliferative activity against human MCF7 cells assessed as reduction in cell viability at 100 measured after 24 hrs by resazurin dye-based fluorimetric analysis. It counts as functional. The gist of the method:
(§6)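 MCF-7 cells were seeded at 2 × 10^4 cells/well on collagen-coated plates and treated one day later. Agents were given alone or combined (25 or 100 µM with 100 µM partner drug) in growth medium for 3 days. Viability was read daily by resazurin fluorescence (ex 560/em 590 nm) and expressed relative to untreated controls.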

Data set [11] in a line: Cmax in mouse brain at 23 umol/kg, ip administered as bolus by LC-MS analysis. It counts as ADME, organism-based. On the set-up: dose 23 umol/kg, route intraperitoneal. Particulars: in vivo. The gist of the method:
as §5

Data set [12] in a line: Tmax in mouse kidney at 23 umol/kg, ip administered as bolus by LC-MS analysis. It is filed as ADME, organism-based. The gist of the method: as §2
Data set [13] can be described thus: Aqueous solubility of the compound measured after 4 hrs by HPLC method. It counts as physicochemical.
A short description of data set [14]: Fraction unbound in mouse liver at 23 umol/kg, ip administered as bolus by LC-MS analysis. It is filed as ADME, organism-based. The gist of the method:
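Unbound fraction was measured by equilibrium dialysis at 100 µM in mouse plasma and in brain, liver, kidney, heart and prostate homogenates.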

The target in data set [15] is T1, Large neutral amino acids transporter small subunit 1. The data set can be described thus: Competitive binding to LAT1 in human MCF7 cells at 100 uM after 30 mins in presence of MCT1 inhibitor phloretin by HPLC analysis. It counts as cell-based. The gist of the method:
as §3

A short description of data set [16]: Unbound AUC (0 to 480 mins) in mouse plasma at 23 umol/kg, ip administered as bolus by LC-MS analysis. It is filed as ADME, organism-based. Particulars: in vivo. The gist of the method: as §4
Data set [17] addresses T1, Large neutral amino acids transporter small subunit 1. The data set can be described thus: Drug uptake in human MCF7 cells assessed as LAT1 mediated drug transport per mg of protein at 100 uM measured 30 mins after warm wash by HPLC analysis. It counts as ADME, cell-based. Particulars: mcf7, 0.5 h. The gist of the method:
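MCF-7 monolayers were incubated with 100 µM compound in HBSS at 37 °C for 5 or 30 min. Cells got three washes with ice-cold or warm (37 °C) HBSS; in the warm 30 min arm they were washed after 5 min and again after 30 min. Lysates (0.1 M NaOH) were quantified by HPLC-UV against a spiked lysate standard curve and normalised to protein (Bio-Rad assay).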

Data set [18] can be described thus: AUC (0 to 480 min) in mouse brain at 23 umol/kg, ip administered as bolus by LC-MS analysis. It is filed as ADME, organism-based. More on the design: time < 8 hr, dose 23 umol/kg, route intraperitoneal. Particulars: in vivo, 8 h. The gist of the method:
as §5

Data set [19] has as its target T1, Large neutral amino acids transporter small subunit 1. The data set can be described thus: Competitive inhibition of [14C]-L-leucine uptake at LAT1 in human MCF7 cells at 100 uM preincubated for 10 mins followed by addition of substrate measured during 5 mins by liquid scintillation counting. It is filed as cell-based. The gist of the method: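 MCF-7 cells seeded 1 × 10^5/well, used one day later. Washed and pre-incubated 10 min at 37 °C in choline-chloride HBSS (Na+-free, 25 mM HEPES, pH 7.4), then 5 min at 37 °C with 0.157 µM [14C]-L-leucine plus 1-1000 µM inhibitor (DMSO blank). Ice-cold washes, NaOH lysis, scintillation counting. IC50 by nonlinear regression over 8 concentrations. Mean ± SD, n=3.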

For data set [20], the system named is MCF7. The data set can be described thus: Antiproliferative activity against human MCF7 cells assessed as reduction in cell viability at 25 measured after 72 hrs by resazurin dye-based fluorimetric analysis. It is filed as functional. The gist of the method:
as §6

The nature of data set [21]: fCmax in mouse prostate at 23 umol/kg, ip administered as bolus by LC-MS analysis. It counts as ADME, organism-based, Prostate gland. Particulars: in vivo. The gist of the method: as §4
The next data set deals with Mus musculus. The data set can be described thus: Binding affinity to LAT1 in mouse brain assessed as inhibition of [14C]-L-leucine uptake at 23 umol/kg, ip measured post perfusion with [14C]-L-leucine. Particulars: TDE = time-dependent effect. It is filed as functional, organism-based. The gist of the method: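 Mice under ketamine/xylazine anaesthesia had the right common carotid artery cannulated. Brains were perfused at 37 °C, 2.5 mL/min, for 30 s with 0.157 µM [14C]-L-leucine, then 2 s with analyte-free buffer at 4 °C. Perfusion took place 10 or 180 min after 23 µmol/kg i.p. dosing.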

T1 sequence (Q01650 whole entry): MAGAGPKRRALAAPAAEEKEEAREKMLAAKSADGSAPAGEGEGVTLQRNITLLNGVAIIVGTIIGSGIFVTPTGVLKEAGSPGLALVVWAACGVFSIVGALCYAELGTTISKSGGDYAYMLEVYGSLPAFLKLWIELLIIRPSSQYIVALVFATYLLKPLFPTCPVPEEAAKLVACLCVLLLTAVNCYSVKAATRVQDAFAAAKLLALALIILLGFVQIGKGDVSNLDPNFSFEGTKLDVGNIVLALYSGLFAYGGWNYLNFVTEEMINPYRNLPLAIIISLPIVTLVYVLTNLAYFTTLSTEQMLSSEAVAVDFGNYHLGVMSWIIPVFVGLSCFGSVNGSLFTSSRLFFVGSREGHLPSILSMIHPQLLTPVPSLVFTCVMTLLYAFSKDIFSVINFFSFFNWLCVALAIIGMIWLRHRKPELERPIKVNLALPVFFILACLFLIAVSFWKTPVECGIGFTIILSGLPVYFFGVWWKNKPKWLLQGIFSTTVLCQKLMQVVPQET

For `CNC(=O)COc1ccc(-c2c(C#N)c(NC(=O)c3cccc(C[C@H](N)C(=O)O)c3)n3c(nc4ccccc43)c2C#N)cc1`, the Activity in data set [1] is 81.9%; in [2], 42.7%; with MCF7 [10], 22.9%; in the data set on MCF7 [20], 34.8%; in the data set on Mus musculus it was “Tde”. The Tmax – broadly, the time at which the peak concentration occurs – is 30 min in data set [3], 10 min in data set [4] and 10 min in data set [12]. For the same compound, the outcome in data set [5] and in [15] was Active. Further, the fAUC in data set [6] was determined as 18.4 nmol/g/min; in [7], 23.7 nmol/g/min; in [16], 7.8 nmol/min/mL. The half-life in data set [8] worked out at 52.8 min. Moreover, the figures for the AUC in data set [9] and in [18] were 1426 nmol/g/min and 11 nmol/g/min, respectively. The compound further returned a Cmax in data set [11] of 0.2 nmol/g. For the same compound, the solubility (as a rule, the concentration that dissolves in the medium under given conditions) at 4 h in [13] amounted to 1160 µg/mL (≈ 1970 µM). Further, the fraction unbound (usually free concentration divided by total concentration) in [14] stood at 0.0098. Further, in data set [17], the Drug uptake amounted to 0.21 nmol/mg. The inhibition – broadly, the percentage by which the read-out fell short of the control – in data set [19] came out at 77.8%. The fCmax in data set [21] amounted to 0.34 nmol/g.

These data come from ChEMBL document CHEMBL4425108, “A Selective and Slowly Reversible Inhibitor of l-Type Amino Acid Transporter 1 (LAT1) Potentiates Antiproliferative Drug Efficacy in Cancer Cells” (J Med Chem, 2016).
